Where only a bound is given, the exact number is not on record here.

Assay [1] deals with other brain serine hydrolases. The assay is described as follows: In vitro competitive ABPP with FP-Rh, off-target profile. It is filed as biochemical, mouse. Summed up:
(§1)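 Mouse brain membrane proteome (1.0 mg/mL) was preincubated with DMSO or test compound (1–100,000 nM) for 30 min at 37 °C. FP-Rh (50 μM stock in DMSO) was added for another 30 min at room temperature, and reactions were quenched with SDS loading buffer. After SDS-PAGE, MAGL, ABHD6 and FAAH activities were quantified from in-gel fluorescent band intensities, from which IC50 values were calculated.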

Assay [2] concerns the target T1, ABHD6 (Mus musculus, UniProt Q8R2Y0).
T1 sequence (Q8R2Y0 1-336): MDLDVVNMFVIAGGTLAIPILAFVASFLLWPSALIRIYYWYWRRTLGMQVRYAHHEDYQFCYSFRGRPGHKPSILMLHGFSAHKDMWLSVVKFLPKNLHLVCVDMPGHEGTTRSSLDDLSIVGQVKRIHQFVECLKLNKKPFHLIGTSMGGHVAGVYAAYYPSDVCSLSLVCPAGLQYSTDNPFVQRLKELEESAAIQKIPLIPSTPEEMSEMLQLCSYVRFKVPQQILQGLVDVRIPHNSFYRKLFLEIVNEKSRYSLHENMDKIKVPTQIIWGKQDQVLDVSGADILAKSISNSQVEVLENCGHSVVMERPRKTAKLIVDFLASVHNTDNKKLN
The assay is described as follows: In vitro competitive ABPP with FP-Rh in mouse brain proteome. It is filed as biochemical. To be noted: for relative ABHD6 inhibitory potency: JW842 vs JW843, JW651 vs JW814, MJN110 vs all carbamates. Summed up:
as §1

Assay [3] has as its system MAGL. The assay is described as follows: In vivo competitive ABPP of brain proteomes from treated mice. On the set-up: species or system mouse. The procedure, abridged:
(§2)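 C57Bl/6J mice received test compound by oral gavage in PEG300 (1.0–40 mg•kg-1). At 4 h they were anesthetized with isoflurane, killed by cervical dislocation, and tissues were flash-frozen. Brain membrane proteomes were labeled with FP-Rh for 30 min at room temperature, quenched in reducing SDS loading buffer, separated on 10% SDS-PAGE and scanned for in-gel fluorescence.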

Assay [4] deals with T1, ABHD6. The assay is described as above. Particulars: 40 mg•kg^-1 p.o., 4 h. Summed up:
as §2

The subject of assay [5] is brain lipid levels (2-AG, AA, AEA). The assay is described as follows: Brain lipid levels in treated mice. It is filed as in vivo, mouse. Particulars: JW651-treated mice, p.o., 4 h. The procedure, abridged:
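C57Bl/6J mice were dosed by oral gavage in PEG300 (1.0–40 mg•kg-1). After 4 h they were anesthetized with isoflurane and killed by cervical dislocation. Brains were harvested and flash-frozen in liquid N2. Lipids were measured by LC/MS against commercial standards.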

For assay [6], the target named is T2, MAGL (Mus musculus, UniProt O35678).
T2 sequence (O35678 1-303): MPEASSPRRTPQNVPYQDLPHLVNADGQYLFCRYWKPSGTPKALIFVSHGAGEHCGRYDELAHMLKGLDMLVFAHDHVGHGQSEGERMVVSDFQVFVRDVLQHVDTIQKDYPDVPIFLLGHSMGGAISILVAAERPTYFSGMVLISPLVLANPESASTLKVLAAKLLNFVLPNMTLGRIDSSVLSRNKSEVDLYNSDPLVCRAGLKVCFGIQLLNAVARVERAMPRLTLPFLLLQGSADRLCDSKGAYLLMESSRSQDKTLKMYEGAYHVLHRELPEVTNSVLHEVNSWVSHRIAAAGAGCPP
The assay is described as follows: In vitro competitive ABPP with FP-Rh in mouse brain proteome. It is filed as biochemical. Particulars: JW842 vs JW843, JW651 vs JW814; MJN110 vs all carbamates. Summed up: as §1

The target in assay [7] is T3, FAAH (Mus musculus, UniProt O08914).
T3 sequence (O08914 1-579): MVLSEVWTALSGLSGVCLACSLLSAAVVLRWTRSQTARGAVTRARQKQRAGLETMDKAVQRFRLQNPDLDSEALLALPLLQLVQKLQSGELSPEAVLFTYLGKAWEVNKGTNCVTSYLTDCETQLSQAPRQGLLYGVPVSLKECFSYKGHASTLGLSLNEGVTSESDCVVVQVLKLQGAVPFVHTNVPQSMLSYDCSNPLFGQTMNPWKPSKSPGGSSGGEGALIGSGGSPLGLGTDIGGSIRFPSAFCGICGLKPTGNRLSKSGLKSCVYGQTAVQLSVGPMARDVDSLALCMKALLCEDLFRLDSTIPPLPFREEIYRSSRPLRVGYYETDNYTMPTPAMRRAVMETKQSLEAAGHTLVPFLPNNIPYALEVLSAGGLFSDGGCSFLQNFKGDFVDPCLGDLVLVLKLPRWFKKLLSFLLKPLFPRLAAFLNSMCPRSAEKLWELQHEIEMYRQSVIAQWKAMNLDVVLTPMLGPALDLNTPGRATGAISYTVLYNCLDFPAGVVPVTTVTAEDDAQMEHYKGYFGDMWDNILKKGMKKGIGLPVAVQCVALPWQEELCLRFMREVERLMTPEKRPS
Briefly: In vitro CC-ABPP of mouse brain proteomes. It is filed as biochemical. Summed up: (§3)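 Brain membrane proteome from naïve mice (1.0 mg/mL) was treated with varying concentrations of alkyne carbamate probe for 30 min at 37 °C. A premixed click mixture was added immediately: CuSO4 (50 mM stock), TBTA (1.7 mM stock), freshly prepared TCEP (50 mM stock) and Rh-N3 (1.25 mM stock). Reactions ran 1 h at room temperature, were diluted with SDS loading buffer, and were read by SDS-PAGE in-gel fluorescence.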

Another assay concerns carboxylesterases (CESs). Briefly: In vivo CC-ABPP of liver proteomes. Set-up: species or system mouse. To be noted: oral, 1-40 mg•kg^–1, 4 h. Summed up:
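Mice received oral alkyne carbamate probe in PEG300 (1–40 mg•kg-1) for 4 h before livers were harvested and flash-frozen. Liver membrane proteome, with the soluble fraction removed, was diluted to 1.0 mg/mL. It was clicked to Rh-N3 with premixed CuSO4, TBTA and fresh TCEP for 1 h at room temperature, then diluted in SDS loading buffer and resolved by SDS-PAGE for in-gel fluorescence.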

For assay [8], the target named is T3, FAAH. The assay is described as follows: In vivo competitive ABPP of brain proteomes from treated mice. Particulars: oral, 4 h. The procedure, abridged:
as §2

The target of assay [9] is T3, FAAH. Briefly: In vitro competitive ABPP with FP-Rh in mouse brain proteome. It is filed as biochemical. Particulars: 30 min, 37 °C. The procedure, abridged: as §1
Another assay deals with brain serine hydrolases. Briefly: In vivo competitive ABPP of brain proteomes, off-target profile. On the set-up: species or system mouse. Particulars: oral, 1-40 mg•kg^–1, 4 h. Summed up: as §2
In assay [10] the test system is mouse brain proteome. Briefly: In vitro CC-ABPP, background proteome reactivity. It is filed as biochemical. The procedure, abridged:
as §3

In assay [11] the target is T2, MAGL. The assay is described as follows: In vivo competitive ABPP of liver proteomes. To be noted: oral, 1-40 mg•kg^–1, 4 h. Summed up: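 Mice were gavaged orally with test compound in PEG300 (1.0–40 mg•kg-1). After 4 h, animals were killed under isoflurane and livers flash-frozen. Liver membrane proteomes were labeled with FP-Rh for 30 min at room temperature, quenched with reducing SDS loading buffer, resolved on 10% SDS-PAGE and read by in-gel fluorescence scanning.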

Assay [12] relates to MAGL. Briefly: In vitro click chemistry. To be noted: CC-ABPP with Rh-N3, 30 min, 37 °C. It is filed as biochemical, mouse. The procedure, abridged:
as §3

The test system of assay [13] is mouse brain proteome. Briefly: In vivo CC-ABPP of brain proteomes, off-target labeling. Particulars: entire tested dose range 1-40 mg•kg^–1 p.o.

Take `O=C(OC(C(F)(F)F)C(F)(F)F)N1CCN(C(c2ccc(Cl)cc2)c2ccc(Cl)cc2)CC1` [JW651]: the “cross-reactivity with other brain serine hydrolases off-targets” value in [1] (up to 10 μM) is “did not exhibit cross-reactivity”. Moreover, in [1] (up to 100 μM JW651, membrane fraction of mouse brain proteome), the detectable off-targets result is “ABHD6 being the only detectable off-target”. On ABHD6 [2] (at 10 μM), the “blockade of ABHD6” value was “partial blockade”. The “lowest dose giving near complete / complete inhibition of MAGL in brain” value with MAGL [3] (C57Bl/6J mice, oral gavage 1.0 to 40 mg•kg^-1, 4 h) came out at 5 mg/kg. Moreover, the “inhibition of ABHD6 in brain” value on ABHD6 [4] is given as “partial inhibition”. Besides, in assay [5], the “brain levels of N-arachidonoylethanolamide (AEA)” value was “unaffected”, the “brain levels of arachidonic acid (AA)” value is on record as “concomitant reductions” and the “elevation of brain levels of 2-AG” value is 10 fold.
For the compound `O=C(Oc1ccc([N+](=O)[O-])cc1)N1CCN(C(c2ccc(Cl)cc2)c2ccc(Cl)cc2)CC1` [JW842], the “relative MAGL inhibitory potency” value at MAGL [6] is reported as “much greater potency”. For the same compound, the “relative ABHD6 inhibitory potency” value on ABHD6 [2] is listed as “much greater potency”.
`C#Cc1ccc(C(c2ccc(Cl)cc2)N2CCN(C(=O)Oc3ccc([N+](=O)[O-])cc3)CC2)cc1` (stereo not shown) [JW842yne]: on FAAH [7], the “cross-reactivity with FAAH” value is “some cross-reactivity”. For the same compound, the “CES labeling in liver” value in the assay with carboxylesterases (CESs) is “strongest CES labeling profile”. The “dose producing strong inhibition of FAAH in brain” value at FAAH [8] is at least 10 mg•kg^–1. Also, at FAAH [9], the “change in inhibitory activity against FAAH on exchange of chloro for alkyne” value is reported as “slight increase”. Also, the “relative activity on MAGL in the brain in vivo” value in the assay with MAGL [3] (oral, 1-40 mg•kg^–1, 4 h, vs JW651yne and MJN110yne) was “less active”.
Turning to `O=C(ON1C(=O)CCC1=O)N1CCN(C(c2ccc(Cl)cc2)c2ccc(Cl)cc2)CC1` [MJN110], at MAGL [6], the “relative MAGL inhibitory potency” value is on record as “highest”. The other off-targets observed result in assay [1] (below 100 μM) is on record as “LYPLA1/2 being the only other off-targets”. On ABHD6 [2], the “relative ABHD6 inhibitory potency” value is given as “highest”.
Turning to `C#Cc1ccc(C(c2ccc(Cl)cc2)N2CCN(C(=O)ON3C(=O)CCC3=O)CC2)cc1` (stereo not shown) [MJN110yne], the “only detectable off-target activity in brain in vivo” value in the assay on brain serine hydrolases is “ABHD6”. In addition, the “probe concentration at which background proteome reactivity became apparent” value in the assay with mouse brain proteome [10] (CC-ABPP with Rh-N3, more dramatic at 100 μM) was determined as 10 µM. Moreover, the “degree of background proteome reactivity” value with mouse brain proteome [10] (CC-ABPP, concentrations up to 100 μM) is given as “highest degree of background proteome reactivity”. For the same compound, the “lowest dose substantially inhibiting MAGL in the brain” value in the assay on MAGL [3] (oral, 1-40 mg•kg^–1, 4 h) amounted to 5.0 mg•kg^–1. Further, the “inactivation of MAGL in liver” value on MAGL [11] is given as “potent inactivation”. The “lowest probe concentration detecting MAGL reactivity” value in the assay on MAGL [12] was 10 nM. In addition, the “broader background proteome labeling in vivo” value in the assay on mouse brain proteome [13] was “did not reveal broader background proteome labeling”.

(Values after publication PMC3806897 (ACS chemical biology, 2013).)
